Active and inactive are the calls of the source.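 Rule for the calls: active = compounds lowering caspase luminescence whose fitted AC50 is at most ten times their top valid dose; inconclusive = flat partial inhibition or a poor quality curve fit; inactive = the rest.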
Legend:
[1] = tested on: INS-1E cytokine-induced caspase-3/7 luminescence, 48 h; test: suppressors of cytokine-driven caspase-3/7 activity, dose response, orthogonal assay for beta-cell apoptosis inhibitor project, INS-1E rat cells, dry powder, set 2 (AID 488936)
Outline: (§1)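 Assay system: rat INS-1E insulinoma cells; Reagent: IFN-gamma, TNF-alpha and IL-1β cytokine cocktail; Control set: SAHA positive control; Measure: IC50 of caspase-3/7 activity from concentration-response curve; Detection: Luciferase-based luminescence, Caspase-Glo 3/7 reagent; Times: 48 h cytokine and compound exposure, 1 h detection.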

[2] = as above; settings: INS-1E cytokine-induced caspase-3/7 luminescence, 48 h
Outline: as §1

Structure (SMILES)	activity change, negative = inhibition ([2]; at 26 µM (top of the series))	also measured
C[C@@H]1CN([C@@H](C)CO)C(=O)c2cccc(NC(=O)Nc3cccc(Cl)c3Cl)c2O[C@H]1CN(C)S(=O)(=O)c1ccc2c(c1)OCCO2		AC50 [1]: > 26 µM (inactive)
COc1ccc(S(=O)(=O)N(C)C[C@@H]2Oc3c(NC(=O)Nc4cccc5ccccc45)cccc3C(=O)N([C@H](C)CO)C[C@H]2C)cc1		AC50 [1]: > 23.5 µM (inactive)
C[C@@H]1CN([C@@H](C)CO)C(=O)c2cccc(NC(=O)Nc3cccc4ccccc34)c2O[C@H]1CN(C)S(=O)(=O)c1ccc2c(n1)N(C)CCO2		AC50 [1]: > 26 µM (inactive)
COc1ccc(S(=O)(=O)N(C)C[C@@H]2Oc3c(NC(=O)Nc4ccccc4)cccc3C(=O)N([C@@H](C)CO)C[C@H]2C)cc1		AC50 [1]: > 26 µM (inactive)
C[C@@H]1CN([C@@H](C)CO)C(=O)c2cccc(NC(=O)Nc3cccc4ccccc34)c2O[C@H]1CN(C)S(=O)(=O)c1ccc(OC(F)(F)F)cc1	100% (inactive)	
C[C@@H]1CN([C@H](C)CO)C(=O)c2cccc(NC(=O)Nc3ccc(F)cc3)c2O[C@H]1CN(C)S(=O)(=O)c1ccc(Cl)cc1	10.4% (inactive)	
COc1ccc(S(=O)(=O)N(C)C[C@@H]2Oc3c(NS(C)(=O)=O)cccc3C(=O)N([C@@H](C)CO)C[C@H]2C)cc1	-6.62% (inactive)	
COc1ccc(S(=O)(=O)N(C)C[C@@H]2Oc3c(NC(=O)Nc4cccc5ccccc45)cccc3C(=O)N([C@@H](C)CO)C[C@@H]2C)cc1	-6.51% (inactive)	
COc1ccc(S(=O)(=O)N(C)C[C@@H]2Oc3c(NS(=O)(=O)c4ccc(Cl)cc4)cccc3C(=O)N([C@@H](C)CO)C[C@H]2C)cc1	-4.43% (inactive)	
Cc1ccc(S(=O)(=O)N(C)C[C@@H]2Oc3c(NC(=O)Nc4ccccc4)cccc3C(=O)N([C@H](C)CO)C[C@H]2C)cc1	-10.7% (inactive)	
COc1ccc(S(=O)(=O)N(C)C[C@@H]2Oc3c(NC(=O)Nc4cccc5ccccc45)cccc3C(=O)N([C@H](C)CO)C[C@@H]2C)cc1	-4.27% (inactive)	
C[C@@H]1CN([C@@H](C)CO)C(=O)c2cccc(NC(=O)Nc3cccc4ccccc34)c2O[C@H]1CN(C)S(=O)(=O)c1ccc(F)cc1	4.91% (inactive)	
COc1ccc(S(=O)(=O)N(C)C[C@@H]2Oc3c(NC(=O)c4ccncc4)cccc3C(=O)N([C@@H](C)CO)C[C@H]2C)cc1	-4.94% (inactive)	
COc1ccc(S(=O)(=O)N(C)C[C@@H]2Oc3c(NC(=O)Nc4cccc5ccccc45)cccc3C(=O)N([C@@H](C)CO)C[C@H]2C)cc1C		activity change, negative = inhibition ([2]; at 12 µM (top of the series)): -20.2% (inactive)
COc1ccc(S(=O)(=O)N(C)C[C@@H]2Oc3c(NS(=O)(=O)c4cn(C)cn4)cccc3C(=O)N([C@@H](C)CO)C[C@H]2C)cc1	-6.15% (inactive)	
C[C@@H]1CN([C@@H](C)CO)C(=O)c2cccc(NC(=O)Nc3cccc4ccccc34)c2O[C@H]1CN(C)CC1CC1	-6.43% (inactive)	
Cc1ccc(S(=O)(=O)N(C)C[C@@H]2Oc3c(NC(=O)Nc4ccccc4)cccc3C(=O)N([C@@H](C)CO)C[C@H]2C)cc1	-11.7% (inactive)	
COc1ccc(S(=O)(=O)N(C)C[C@@H]2Oc3c(NC(=O)Nc4ccc(C(F)(F)F)cc4)cccc3C(=O)N([C@@H](C)CO)C[C@H]2C)cc1	13.3% (inactive)	
Cc1noc(C)c1NC(=O)N(C)C[C@@H]1Oc2c(NC(=O)Nc3cccc4ccccc34)cccc2C(=O)N([C@@H](C)CO)C[C@H]1C	-0.569% (inactive)	
COc1cccc(S(=O)(=O)N(C)C[C@@H]2Oc3c(NC(=O)Nc4cccc5ccccc45)cccc3C(=O)N([C@@H](C)CO)C[C@H]2C)c1	14.2% (inactive)	
C[C@@H]1CN([C@@H](C)CO)C(=O)c2cccc(NC(=O)Nc3ccccc3)c2O[C@H]1CN(C)S(=O)(=O)c1ccc(F)cc1	-13.5% (inactive)	
C[C@@H]1CN([C@@H](C)CO)C(=O)c2cccc(NC(=O)Nc3cccc4ccccc34)c2O[C@H]1CN(C)C(=O)Nc1ccc(C(F)(F)F)cc1		activity change, negative = inhibition ([2]; at 23.5 µM (top of the series)): 45.3% (inactive)

Reference: PubChem BioAssay AID488936 (Broad Institute, 2010)
